The results in this text go back to ChEMBL document CHEMBL1142210, “Plasmid-mediated KPC-2 in a Klebsiella pneumoniae isolate from China” (2007).

What all share (assay type): functional
In experiment [1] the test system is Escherichia coli. As to the kind of experiment: Antimicrobial activity against Escherichia coli DH5alpha by agar dilution method. In a few lines:
(§1)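 Agar dilution MIC testing run per CLSI (formerly NCCLS) guidelines. Where an agent was combined with clavulanic acid, the clavulanic acid was held at a fixed 4 μg/ml.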
On the technique in general: In agar dilution, organisms are placed on agar that contains the substance at set levels.

For experiment [2], the system named is Escherichia coli. Nature of the experiment: Antimicrobial activity against Escherichia coli DH5-alpha with pGEM-T EASY expressing TEM1 gene by agar dilution method. The settings on record: DH5alpha. In a few lines:
as §1

The subject of experiment [3] is Escherichia coli. As to the kind of experiment: Antimicrobial activity against Escherichia coli DH5-alpha pYW1 transformants expressing KPC2 gene by agar dilution method. As to conditions: DH5alpha. The method in brief:
as §1

In the next experiment the test system is Klebsiella pneumoniae. As to the kind of experiment: Antimicrobial activity against carbapenem-resistant Klebsiella pneumoniae ZR01 from patient sputum by agar dilution method. In a few lines:
as §1

Experiment [4] has as its system Escherichia coli. As to the kind of experiment: Antimicrobial activity against Escherichia coli DH5-alpha with pYW2 expressing KPC2 and TEM1 gene by agar dilution method. As to conditions: DH5alpha. In a few lines:
as §1

Values after ≈ are worked out from the molar mass of the structure shown. A value given as a limit tells only on which side of the number the result lay.

For orientation: MIC means the lowest concentration found to suppress growth. The low end stands for a more susceptible organism, the high end for a less susceptible organism. Take POLYMYXIN B: the MIC is 1 µg/mL against Escherichia coli [1]; 1 µg/mL in the experiment on Escherichia coli [2]; 1 µg/mL with Escherichia coli [3]; 2 µg/mL against Klebsiella pneumoniae; 1 µg/mL against Escherichia coli [4].

With `C[C@@H](O)[C@H]1C(=O)N2C(C(=O)O)=C(SCCNC=N)C[C@H]12` [IMIPENEM ANHYDROUS], the values for the MIC against Escherichia coli [3], with Klebsiella pneumoniae and in the experiment with Escherichia coli [4] were 4 µg/mL (≈ 13.4 µM), greater than 32 µg/mL and 8 µg/mL (≈ 26.7 µM), respectively.

As for `CC(C)(O/N=C(\C(=O)N[C@@H]1C(=O)N2C(C(=O)[O-])=C(C[n+]3ccccc3)CS[C@H]12)c1csc(N)n1)C(=O)O` [CEFTAZIDIME], the MIC was 0.25 µg/mL (≈ 0.457 µM) in the experiment with Escherichia coli [1]; 0.5 µg/mL (≈ 0.915 µM) in the experiment on Escherichia coli [2]; 4 µg/mL (≈ 7.32 µM) with Escherichia coli [3]; greater than 256 µg/mL in the experiment on Klebsiella pneumoniae; 32 µg/mL (≈ 58.5 µM) against Escherichia coli [4].

Regarding `CO/N=C(\C(=O)N[C@@H]1C(=O)N2C(C(=O)O)=C(CSc3nc(=O)c(O)nn3C)CS[C@H]12)c1csc(N)n1` [CEFTRIAXONE], the MIC with Escherichia coli [1] is 0.094 µg/mL (≈ 0.169 µM); in the experiment on Escherichia coli [2], 0.094 µg/mL (≈ 0.169 µM); in the experiment with Escherichia coli [3] it was 8 µg/mL (≈ 14.4 µM); in the experiment with Klebsiella pneumoniae it was greater than 256 µg/mL; in the experiment with Escherichia coli [4], 64 µg/mL (≈ 115 µM).

With `C[C@@H](O)[C@H]1C(=O)N2C(C(=O)O)=C(S[C@@H]3CN[C@H](C(=O)Nc4cccc(C(=O)O)c4)C3)[C@H](C)[C@H]12` [ERTAPENEM], the MIC with Escherichia coli [1] was 0.008 µg/mL (≈ 0.0168 µM); in the experiment with Escherichia coli [2] it was 0.012 µg/mL (≈ 0.0252 µM); with Escherichia coli [3], 0.5 µg/mL (≈ 1.05 µM); against Klebsiella pneumoniae, greater than 256 µg/mL; in the experiment on Escherichia coli [4], 2 µg/mL (≈ 4.21 µM).

As for `CO[C@H]1/C=C/O[C@@]2(C)Oc3c(C)c(O)c4c(O)c(c(/C=N/N5CCN(C)CC5)c(O)c4c3C2=O)NC(=O)/C(C)=C\C=C\[C@H](C)[C@H](O)[C@@H](C)[C@@H](O)[C@@H](C)[C@H](OC(C)=O)[C@@H]1C` [RIFAMPIN], the MIC against Escherichia coli [1], with Escherichia coli [2], in the experiment on Escherichia coli [3], in the experiment on Klebsiella pneumoniae and with Escherichia coli [4] was 16 µg/mL (≈ 19.4 µM) in each case.

On to COLISTIN, for which the MIC against Escherichia coli [1], in the experiment on Escherichia coli [2], against Escherichia coli [3], against Klebsiella pneumoniae and against Escherichia coli [4] was 0.5 µg/mL throughout.

In the case of `CO/N=C(\C(=O)N[C@@H]1C(=O)N2C(C(=O)O)=C(COC(C)=O)CS[C@H]12)c1csc(N)n1` [CEFOTAXIME], the MIC was 0.094 µg/mL (≈ 0.206 µM) in the experiment with Escherichia coli [1]; 0.094 µg/mL (≈ 0.206 µM) in the experiment on Escherichia coli [2]; 4 µg/mL (≈ 8.78 µM) against Escherichia coli [3]; greater than 256 µg/mL with Klebsiella pneumoniae; 32 µg/mL (≈ 70.3 µM) in the experiment with Escherichia coli [4].

Turning to `C[C@@H](O)[C@H]1C(=O)N2C(C(=O)O)=C(S[C@@H]3CN[C@H](C(=O)N(C)C)C3)[C@H](C)[C@H]12` [MEROPENEM], the MIC against Escherichia coli [1] is 0.06 µg/mL (≈ 0.156 µM); in the experiment on Escherichia coli [2], 0.06 µg/mL (≈ 0.156 µM); against Escherichia coli [3] it was 4 µg/mL (≈ 10.4 µM); against Klebsiella pneumoniae, greater than 32 µg/mL; in the experiment with Escherichia coli [4], 4 µg/mL (≈ 10.4 µM).

With `C[C@H]1[C@H](NC(=O)/C(=N\OC(C)(C)C(=O)O)c2csc(N)n2)C(=O)N1S(=O)(=O)O` [AZTREONAM], the MIC in the experiment on Escherichia coli [3] was 32 µg/mL (≈ 73.5 µM); against Klebsiella pneumoniae, greater than 256 µg/mL; against Escherichia coli [4], 64 µg/mL (≈ 147 µM).

As for `NCC[C@H](O)C(=O)N[C@@H]1C[C@H](N)[C@@H](O[C@H]2O[C@H](CN)[C@@H](O)[C@H](O)[C@H]2O)[C@H](O)[C@H]1O[C@H]1O[C@H](CO)[C@@H](O)[C@H](N)[C@H]1O` [AMIKACIN], the MIC in the experiment on Escherichia coli [1] was 1 µg/mL (≈ 1.71 µM); with Escherichia coli [2] it was 1 µg/mL (≈ 1.71 µM); in the experiment with Escherichia coli [3], 1 µg/mL (≈ 1.71 µM); with Klebsiella pneumoniae it was greater than 256 µg/mL; against Escherichia coli [4], 1 µg/mL (≈ 1.71 µM).

`CO/N=C(\C(=O)N[C@@H]1C(=O)N2C(C(=O)[O-])=C(C[N+]3(C)CCCC3)CS[C@H]12)c1csc(N)n1` [CEFEPIME]: the MIC was 0.032 µg/mL (≈ 0.0666 µM) against Escherichia coli [1], 0.125 µg/mL (≈ 0.26 µM) against Escherichia coli [2], 2 µg/mL (≈ 4.16 µM) in the experiment on Escherichia coli [3] and greater than 256 µg/mL in the experiment on Klebsiella pneumoniae.

For the molecule `O=C(O)c1cn(C2CC2)c2cc(N3CCNCC3)c(F)cc2c1=O` [CIPROFLOXACIN], in the experiment with Klebsiella pneumoniae, the MIC was greater than 32 µg/mL.
